Measurements as given in ChEMBL document CHEMBL4190397, “Design and Synthesis of Novel and Selective Glycine Transporter-1 (GlyT1) Inhibitors with Memory Enhancing Properties” (J Med Chem, 2018).

Assays:
[1] = Intrinsic clearance in human liver microsomes at 1 uM assessed per mg protein at 37 degC up to 60 mins in presence of NADPH by HPLC-MS analysis; format: ADME, microsome; conditions: read-out: CLH
[2] = Intrinsic clearance in rat liver microsomes at 1 uM assessed per mg protein at 37 degC up to 30 mins in presence of NADPH by HPLC-MS analysis; format: ADME, microsome; conditions: read-out: CLH
[3] = Plasma concentration in Sprague-Dawley rat at 10 mg/kg, po after 90 mins by LC-MS/MS analysis; format: ADME, organism-based
In short: (§1)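 Male SD rats (n=5) given a single oral dose of 10 mg/kg in NMP/PEG400/water (10:50:40). Plasma, total brain and CSF compound concentrations measured 90 min after dosing.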

Cytochrome P450 1A2 = target: T1, Cytochrome P450 1A2 (Homo sapiens, UniProt P05177); test: Inhibition of CYP1A2 in human liver microsomes using phenacetin as substrate measured after 10 mins in presence of NADPH by LC-MS/MS analysis
T1 sequence (P05177 whole entry): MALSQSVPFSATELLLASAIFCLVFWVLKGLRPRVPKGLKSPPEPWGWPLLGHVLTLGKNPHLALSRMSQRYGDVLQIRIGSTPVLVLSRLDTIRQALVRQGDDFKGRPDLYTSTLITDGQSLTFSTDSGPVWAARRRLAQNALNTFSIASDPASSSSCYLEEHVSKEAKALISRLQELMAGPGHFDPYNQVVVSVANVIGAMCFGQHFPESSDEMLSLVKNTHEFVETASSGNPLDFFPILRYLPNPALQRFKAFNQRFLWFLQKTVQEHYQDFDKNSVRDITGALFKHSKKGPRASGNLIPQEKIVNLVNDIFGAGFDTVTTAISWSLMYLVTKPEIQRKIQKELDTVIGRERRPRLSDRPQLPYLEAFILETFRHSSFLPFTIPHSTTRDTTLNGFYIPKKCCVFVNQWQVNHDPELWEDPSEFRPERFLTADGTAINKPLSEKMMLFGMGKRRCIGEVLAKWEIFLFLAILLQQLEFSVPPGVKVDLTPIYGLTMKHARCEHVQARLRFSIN

Cytochrome P450 3A4 = Cytochrome P450 3A4 (Homo sapiens, UniProt P08684); test: Inhibition of CYP3A4 in human liver microsomes using midazolam as substrate measured after 7 mins in presence of NADPH by LC-MS/MS analysis
[4] = Drug uptake in Sprague-Dawley rat brain at 10 mg/kg, po after 90 mins by LC-MS/MS analysis; format: ADME, organism-based; conditions: read-out: Drug uptake; in short: as §1
[5] = Drug uptake in Sprague-Dawley rat CSF at 10 mg/kg, po after 90 mins by LC-MS/MS analysis; format: ADME, organism-based, Cerebrospinal fluid; conditions: read-out: Drug uptake; in short: as §1
[6] = Unbound fraction in rat plasma at 1 uM by LC-MS/MS based equilibrium dialysis; format: ADME, cell-free
In short: (§2)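 Rat plasma or brain homogenate (1:6 in 0.1 M PBS pH 7.2) spiked to 1.0 µM, in triplicate. Rapid equilibrium dialysis (MWCO 8000) against PBS, shaken at 37 °C for 6 h. Matrix-matched samples quantified by LC-MS/MS. fu = receiver/donor concentration; brain value corrected for homogenate dilution.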

[7] = Unbound fraction in rat brain homogenate at 1 uM by LC-MS/MS based equilibrium dialysis; format: ADME, tissue-based; in short: as §2
[8] = Free drug level in rat brain homogenate at 1 uM by LC-MS/MS based equilibrium dialysis; format: ADME, tissue-based
[9] = Ratio of free drug level in rat brain homogenate at 1 uM to IC50 for inhibition of GlyT1 in primary rat cortical neurons; format: tissue-based
Rattus norvegicus [10] = test: In vivo inhibition of GlyT1 in Sprague-Dawley rat assessed as CSF glycine levels at 10 mg/kg, po administered as single dose measured after 90 mins by LC-MS/MS analysis relative to control; format: functional
In short: (§3)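 Male Sprague-Dawley rats (300−400 g, n = 5), fed ad libitum, dosed orally at 10 mg/kg (10 mL/kg) in NMP/PEG400/water (10:50:40), with a vehicle group (n = 5) in each study. CSF (~100 µL) taken under anaesthesia at 90 min. Glycine derivatised with Marfey's reagent, 13C2-15N-glycine internal standard, LC-MS/MS in negative ion mode. Expressed as % of vehicle; 1-way ANOVA.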

Rattus norvegicus [11] = test: In vivo inhibition of GlyT1 in Sprague-Dawley rat assessed as increase in CSF glycine levels at 10 mg/kg, po administered as single dose measured after 90 mins by LC-MS/MS analysis relative to control; format: functional; parameters: scale not given: the % may be the effect or the level left; in short: as §3

Chain of Cytochrome P450 3A4 (P08684 whole entry): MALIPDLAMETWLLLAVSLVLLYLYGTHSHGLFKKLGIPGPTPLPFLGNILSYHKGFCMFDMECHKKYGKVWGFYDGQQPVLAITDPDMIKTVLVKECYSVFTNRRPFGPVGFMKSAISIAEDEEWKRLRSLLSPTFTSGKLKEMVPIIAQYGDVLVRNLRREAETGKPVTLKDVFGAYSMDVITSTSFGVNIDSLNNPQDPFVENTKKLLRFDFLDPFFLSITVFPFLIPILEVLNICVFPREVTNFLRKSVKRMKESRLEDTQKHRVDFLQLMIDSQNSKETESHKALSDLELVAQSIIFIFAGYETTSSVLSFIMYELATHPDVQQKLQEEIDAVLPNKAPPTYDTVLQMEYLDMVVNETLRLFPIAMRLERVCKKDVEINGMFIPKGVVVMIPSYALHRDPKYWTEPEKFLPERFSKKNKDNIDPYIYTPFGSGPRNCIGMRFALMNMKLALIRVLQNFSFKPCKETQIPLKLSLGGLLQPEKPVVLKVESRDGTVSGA

| microsomal CLint at 1 µM [1] | microsomal CLint at 1 µM [2] | concentration at […] [3] | IC50 (Cytochrome P450 1A2) | IC50 (Cytochrome P450 3A4) | concentration at […] [4] | concentration at […] [5] | fraction unbound at 1 µM [6] | fraction unbound at 1 µM [7] | Drug uptake(free) [8] | Ratio [9] | SMILES | Activity (Rattus norvegicus [10]) | Activity (Rattus norvegicus [11]) |
| --- | --- | --- | --- | --- | --- | --- | --- | --- | --- | --- | --- | --- | --- |
| 0.3 µL/min/mg | 5.3 µL/min/mg | 2140 nM | > 10 µM | > 10 µM | 605 nM | 26 nM | 0.047 | 0.017 | 10.3 nM | 0.37 | CS(=O)(=O)c1ccc(OCC2CC2)c(C(=O)N2Cc3cn(-c4ccccc4F)nc3C2)c1 | 7.6 µM | 110% |
| 13.5 µL/min/mg | 451 µL/min/mg |  | > 10 µM | > 10 µM |  |  |  |  |  |  | C[C@H](Oc1ccc(C#N)cc1C(=O)N1Cc2cn(-c3ccccc3F)nc2C1)C(F)(F)F |  |  |
